From ChEMBL document CHEMBL1124603, “Renin inhibitors. Synthesis of transition-state analogue inhibitors containing phosphorus acid derivatives at the scissile bond” (J Med Chem, 1989) come the findings set out here.

For this test, the target named is T1, Renin (Homo sapiens, UniProt P00797).
T1 sequence (P00797 whole entry): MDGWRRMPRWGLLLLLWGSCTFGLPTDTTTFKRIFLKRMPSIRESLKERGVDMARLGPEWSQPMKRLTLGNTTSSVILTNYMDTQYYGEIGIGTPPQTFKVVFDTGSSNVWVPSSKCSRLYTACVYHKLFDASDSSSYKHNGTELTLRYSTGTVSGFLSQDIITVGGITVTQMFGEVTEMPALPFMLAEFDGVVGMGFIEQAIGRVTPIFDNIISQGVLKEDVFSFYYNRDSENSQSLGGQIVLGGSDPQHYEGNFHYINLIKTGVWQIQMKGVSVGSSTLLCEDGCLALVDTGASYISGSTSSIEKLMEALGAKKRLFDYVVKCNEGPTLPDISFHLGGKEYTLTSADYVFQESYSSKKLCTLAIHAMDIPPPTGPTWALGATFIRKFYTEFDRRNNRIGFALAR
Briefly: In vitro inhibition against human plasma renin at pH 7.2 was determined. The format is cell-free. An outline of the steps: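 Human plasma renin activity assayed in vitro at pH 7.2 with the synthetic peptides added. IC50 is the peptide concentration that lowered plasma renin activity by 50%.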

In general, IC50 refers to the concentration that gives 50% inhibition.

Starred links: 1 amine or outer side, 2 acyl side, 3 side chain; linkers in the order of their positions; H or OH if unused. Non-standard residues stand in square brackets, D forms with d. Residues, ends and D or L forms follow the SMILES beside them. ξ: configuration not given here. *: point of attachment. ξLeuψ(P(O)(OH)CH2)ξVal = CC(C)CC(N[*:1])P(=O)(O)CC(C(=O)[*:2])C(C)C; X1 = CC(C)CC(N[*:1])P(=O)(O)C[C@@H](C(=O)[*:2])C(C)C; X2 = CC(C)CC(N[*:1])P(=O)(O)CCC(=O)[*:2]; X3 = CC(C)CC(N[*:1])P(=O)(O)CC(=O)[*:2]; NMeH = CN[C@@H](Cc1c[nH]cn1)C(=O)O; NMeF = CN[C@@H](Cc1ccccc1)C(=O)O; ξR = N=C(N)NCCCC(N)C(=O)O; Cbz = O=C(OCc1ccccc1)*; Boc = CC(C)(C)OC(=O)*; OtBu = CC(C)(C)O*

On to `CC(C)CC(NC(=O)[C@H](Cc1c[nH]cn1)NC(=O)[C@H](Cc1ccccc1)NC(=O)[C@H]1CCCN1C(=O)OCc1ccccc1)P(=O)(O)O` (some centres not stated), for which the IC50 is 6.4 µM.

The compound `CC[C@H](C)[C@H](NC(=O)CCP(=O)(O)[C@@H](CC(C)C)NC(=O)[C@H](Cc1c[nH]cn1)NC(=O)[C@H](Cc1ccccc1)NC(=O)[C@H]1CCCN1C(=O)[C@H](CCCN=C(N)N)NC(=O)[C@H](CCCN=C(N)N)NC(=O)OCc1ccccc1)C(=O)N[C@@H](Cc1c[nH]cn1)C(N)=O` came in with an IC50 of 10 µM. With `CC[C@H](C)[C@H](NC(=O)[C@@H](CP(=O)(O)[C@@H](CC(C)C)NC(=O)[C@H](Cc1c[nH]cn1)NC(=O)[C@H](Cc1ccccc1)NC(=O)[C@H]1CCCN1C(=O)[C@H](CCCN=C(N)N)NC(=O)[C@H](CCCN=C(N)N)NC(=O)OCc1ccccc1)C(C)C)C(=O)N[C@@H](Cc1c[nH]cn1)C(N)=O` the figure was 0.1 µM; with `COC(=O)C(CP(=O)(O)C(CC(C)C)NC(=O)CC(O)C(CC(C)C)NC(=O)[C@H](Cc1cnc[nH]1)NC(=O)[C@H](Cc1ccccc1)NC(=O)OCc1ccccc1)C(C)C` (some centres not stated), above 30 µM; with `COC(=O)CC(O)[C@H](CC(C)C)NC(=O)[C@H](C)NC(=O)C(CP(=O)(O)C(CC(C)C)NC(=O)[C@H](Cc1c[nH]cn1)NC(=O)[C@H](Cc1ccccc1)NC(=O)[C@H]1CCCN1C(=O)OCc1ccccc1)C(C)C` (some centres not stated), 0.9 µM. With `CC[C@H](C)[C@H](NC(=O)C(CP(=O)(O)C(CC(C)C)NC(=O)[C@H](Cc1cnc[nH]1)NC(=O)[C@H](Cc1ccccc1)NC(=O)[C@H]1CCCN1C(=O)[C@H](Cc1cnc[nH]1)NC(=O)[C@H]1CCCN1)C(C)C)C(=O)N[C@@H](Cc1cnc[nH]1)C(=O)N[C@@H](CCCCN)C(=O)O` (some centres not stated) the figure was 0.07 µM; with `CC[C@H](C)[C@H](NC(=O)C(CP(=O)(O)C(CC(C)C)NC(=O)[C@H](Cc1cnc[nH]1)NC(=O)[C@H](Cc1ccccc1)NC(=O)[C@H]1CCCN1C(=O)OCc1ccccc1)C(C)C)C(=O)N[C@@H](Cc1cnc[nH]1)C(N)=O` (some centres not stated), 0.6 µM; with `CC(C)CC(NC(=O)[C@H](Cc1cnc[nH]1)NC(=O)[C@H](Cc1ccccc1)NC(=O)[C@H]1CCCN1C(=O)OCc1ccccc1)[PH](=O)O` (some centres not stated), above 30 µM. With `CC[C@H](C)[C@H](NC(=O)C(CP(=O)(O)C(CC(C)C)NC(=O)[C@H](Cc1ccccc1)NC(=O)[C@H](Cc1ccccc1)NC(=O)OC(C)(C)C)C(C)C)C(=O)N[C@@H](Cc1cnc[nH]1)C(N)=O` (some centres not stated) (Boc-FF[ξLeuψ(P(O)(OH)CH2)ξVal]IH-NH2) the figure was 6 µM; with `CC[C@H](C)[C@H](NC(=O)C(CP(=O)(O)C(CC(C)C)NC(=O)[C@H](Cc1ccccc1)N(C)C(=O)[C@H](Cc1ccccc1)NC(=O)OC(C)(C)C)C(C)C)C(=O)N[C@@H](Cc1c[nH]cn1)C(N)=O` (some centres not stated) (Boc-F[NMeF][ξLeuψ(P(O)(OH)CH2)ξVal]IH-NH2), above 30 µM; with `CC[C@H](C)[C@H](NC(=O)C(CP(=O)(O)C(CC(C)C)NC(=O)[C@H](Cc1c[nH]cn1)N(C)C(=O)[C@H](Cc1ccccc1)NC(=O)OC(C)(C)C)C(C)C)C(=O)N[C@@H](Cc1c[nH]cn1)C(N)=O` (some centres not stated) (Boc-F[NMeH][ξLeuψ(P(O)(OH)CH2)ξVal]IH-NH2), above 30 µM.

The compound `CC[C@H](C)[C@H](NC(=O)[C@H](CP(=O)(O)C(CC(C)C)NC(=O)[C@H](Cc1cnc[nH]1)NC(=O)[C@H](Cc1ccccc1)NC(=O)OCc1ccccc1)C(C)C)C(=O)N[C@@H](Cc1cnc[nH]1)C(N)=O` (some centres not stated) (Cbz-FH[X1]IH-NH2) registered an IC50 of 2 µM. With `CC[C@H](C)[C@H](NC(=O)CCP(=O)(O)C(CC(C)C)NC(=O)[C@H](Cc1cnc[nH]1)NC(=O)[C@H](Cc1ccccc1)NC(=O)OCc1ccccc1)C(=O)N[C@@H](Cc1cnc[nH]1)C(N)=O` (some centres not stated) (Cbz-FH[X2]IH-NH2) the figure was above 30 µM; with `CC[C@H](C)[C@H](NC(=O)CP(=O)(O)C(CC(C)C)NC(=O)[C@H](Cc1cnc[nH]1)NC(=O)[C@H](Cc1ccccc1)NC(=O)OCc1ccccc1)C(=O)N[C@@H](Cc1cnc[nH]1)C(N)=O` (some centres not stated) (Cbz-FH[X3]IH-NH2), above 30 µM. With `CC[C@H](C)[C@H](NC(=O)C(CP(=O)(O)C(CC(C)C)NC(=O)[C@H](Cc1cnc[nH]1)NC(=O)[C@H](Cc1ccccc1)NC(=O)OCc1ccccc1)C(C)C)C(=O)N[C@@H](Cc1ccccc1)C(N)=O` (some centres not stated) (Cbz-FH[ξLeuψ(P(O)(OH)CH2)ξVal]IF-NH2) the figure was 5 µM; with `CC[C@H](C)[C@H](NC(=O)C(CP(=O)(O)C(CC(C)C)NC(=O)[C@H](Cc1c[nH]cn1)NC(=O)[C@H](Cc1ccccc1)NC(=O)OCc1ccccc1)C(C)C)C(=O)NC(CCCN=C(N)N)C(=O)OC(C)(C)C` (some centres not stated) (Cbz-FH[ξLeuψ(P(O)(OH)CH2)ξVal]I[ξR]-OtBu), above 30 µM; with `CC[C@H](C)[C@H](NC(=O)C(CP(=O)(O)C(CC(C)C)NC(=O)[C@H](Cc1c[nH]cn1)NC(=O)[C@H](Cc1ccccc1)NC(=O)CNC(=O)OCc1ccccc1)C(C)C)C(=O)N[C@@H](Cc1c[nH]cn1)C(N)=O` (some centres not stated) (Cbz-GFH[ξLeuψ(P(O)(OH)CH2)ξVal]IH-NH2), 0.8 µM.
